Test results: article PMC9306949 (Clinical Pharmacology in Drug Development, 2022)
Entries after “also recorded” stand apart in the source; their conditions may differ. Read-outs that look alike come from different tables or passages of the source. Marks after values point to notes of the source that are not given here.

Assays:
MIC‐1 [1] = assay: Serum MIC-1 pharmacodynamics; type: in vivo, human; settings: for P, baseline predose MIC‐1 concentration / MIC‐1 %CFBC24 (percent change from predose concentration at 24 hours) / MIC‐1 %CFBCmax (percent change from predose concentration at Cmax) / MIC‐1 AUC0‐24 / MIC‐1 AUC0‐inf / MIC‐1 AUC0‐t / MIC‐1 C24 / MIC‐1 FoldC24 (C24/P): serum, mean (%CV)
[2] = physiologically based PK modeling; cited from earlier work
[3] = cynomolgus macaques; cited from earlier work
[4] = Safety: treatment-emergent adverse events; type: in vivo, human
MIC‐1 [5] = settings: patients with solid tumors/MM and AML; cited from earlier work
[6] = Urine excretion of navtemadlin and M1; type: in vivo, human
[7] = cited from earlier work
[8] = type: in vivo, human; settings: for exposure in UGT1A1*28 heterozygous poor metabolizers (6/7 TA repeats) vs WT (6/6 TA repeats): Treatment A, n = 16 vs n = 12; for C24: mean (%CV)
[9] = cited from earlier work; remark: listed apart in the source
[10] = monoprotic carboxylic acid; cited from earlier work
[11] = cited from earlier work; remark: listed apart in the source
[12] = system: T, B, and natural killer lymphocytes in peripheral blood; assay: Immunophenotyping of whole blood; type: in vivo, human; settings: periods 1 and 4; absolute counts and percentages
How it was run: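 Healthy adults took single 60-mg oral doses of the test compound. Whole blood (K2EDTA) was drawn at screening, predose on day 1 of periods 1 and 4, and on day 5 (96 h postdose). A validated GLP flow cytometry method gave absolute counts and percentages of peripheral T, B and NK lymphocytes.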

[13] = Treatment A: 60 mg new tablet fasted
[14] = Treatment B: 60 mg new tablet fed
[15] = Treatment C: 60 mg old tablet fasted
[16] = single 60-mg doses, healthy subjects
[17] = period 1 (old tablet fasted), 0-48 h urine

SMILES: CC(C)[C@@H](CS(=O)(=O)C(C)C)N1C(=O)[C@@](C)(CC(=O)O)C[C@H](c2cccc(Cl)c2)[C@H]1c1ccc(Cl)cc1 [Navtemadlin]
- pharmacodynamic half‐life of MIC‐1 serum elevations (MIC‐1 [1]; 60‐mg dose, healthy subjects): > 20 h
- correlation navtemadlin AUC0‐t vs MIC‐1 AUC0‐t, intercept (MIC‐1 [1]; Treatment A, AUC in nM • h): 1.97
- correlation navtemadlin AUC0‐t vs MIC‐1 AUC0‐t, slope (MIC‐1 [1]; Treatment A, AUC in nM • h): 0.0006
- P, baseline predose MIC‐1 concentration (MIC‐1 [1]; Treatment A: 60 mg new tablet fasted (periods 2-4)): 170 (119.8); 60 pg/mL
- MIC‐1 %CFBC24 (percent change from predose concentration at 24 hours) (MIC‐1 [1]; [13]): 2297 (101); 60%
- MIC‐1 %CFBCmax (percent change from predose concentration at Cmax) (MIC‐1 [1]; [13]): 3759 (103.5); 60%
- MIC‐1 AUC0‐24 (MIC‐1 [1]; [13]): 32743 (49.4); 60 pg • h/mL
- MIC‐1 AUC0‐inf (MIC‐1 [1]; [13]): 96215 (51.9); 31 pg • h/mL
- MIC‐1 AUC0‐t (MIC‐1 [1]; [13]): 89409 (48.7); 60 pg • h/mL
- MIC‐1 C24 (MIC‐1 [1]; [13]): 1318 (50.5); 60 pg/mL
- MIC‐1 FoldC24 (C24/P) (MIC‐1 [1]; [13]): 24.0 (96.8); 60
- P, baseline predose MIC‐1 concentration (MIC‐1 [1]; Treatment B: 60 mg new tablet fed (periods 2-4)): 214 (133.2); 30 pg/mL
- MIC‐1 %CFBC24 (percent change from predose concentration at 24 hours) (MIC‐1 [1]; [14]): 1778 (115.5); 30%
- MIC‐1 %CFBCmax (percent change from predose concentration at Cmax) (MIC‐1 [1]; [14]): 2684 (115.7); 30%
- MIC‐1 AUC0‐24 (MIC‐1 [1]; [14]): 29820 (52.7); 30 pg • h/mL
- MIC‐1 AUC0‐inf (MIC‐1 [1]; [14]): 67607 (35.1); 16 pg • h/mL
- MIC‐1 AUC0‐t (MIC‐1 [1]; [14]): 81332 (54.2); 30 pg • h/mL
- MIC‐1 C24 (MIC‐1 [1]; [14]): 1209 (47.7); 30 pg/mL
- MIC‐1 FoldC24 (C24/P) (MIC‐1 [1]; [14]): 18.8 (109.4); 30
- P, baseline predose MIC‐1 concentration (MIC‐1 [1]; Treatment C: 60 mg old tablet fasted (period 1)): 505 (41); 30 pg/mL
- MIC‐1 %CFBC24 (percent change from predose concentration at 24 hours) (MIC‐1 [1]; [15]): 139 (61.8); 30%
- MIC‐1 %CFBCmax (percent change from predose concentration at Cmax) (MIC‐1 [1]; [15]): 393 (62.5); 30%
- MIC‐1 AUC0‐24 (MIC‐1 [1]; [15]): 34365 (53.4); 30 pg • h/mL
- MIC‐1 AUC0‐inf (MIC‐1 [1]; [15]): 110915 (30.5); 4 pg • h/mL
- MIC‐1 AUC0‐t (MIC‐1 [1]; [15]): 91175 (38.5); 30 pg • h/mL
- MIC‐1 C24 (MIC‐1 [1]; [15]): 1144 (38.4); 30 pg/mL
- MIC‐1 FoldC24 (C24/P) (MIC‐1 [1]; [15]): 2.39 (36); 30
- fraction absorbed [2]: ~100%
- urinary excretion route [3]: minor excretion route
- All TEAEs: Number of Subjects with TEAE ([4]; Treatment A (Combined): new tablet fasted): 5
- All TEAEs: Number of Subjects with TEAE ([4]; Treatment B: new tablet fed): 2
- All TEAEs: Number of Subjects with TEAE ([4]; Treatment C: old tablet fasted (period 1)): Nine
- incidence of constipation (TEAE) ([4]; occurred only with treatment C (old tablet, fasted)): 13%
- incidence of headache (TEAE) ([4]; occurred with all treatments A, B, and C): 10%
- TEAE related to navtemadlin ([4]; reported once, treatment B (new tablet fed)): Headache
- discontinuations due to adverse events [4, 16]: without any discontinuations; also recorded: no subject discontinued due to an AE
- serious adverse events or deaths [4, 16]: No serious adverse events or deaths occurred; also recorded: No deaths or serious AEs occurred
- severity of adverse events [4, 16]: mild
- effect on serum PD marker MIC‐1 (MIC‐1 [5]): dose‐ and plasma concentration–dependent increases
- mean amount excreted in urine [6, 17]: 12.1 µg
- mean fraction of dose excreted in urine [6, 17]: 0.02%
- urine excretion ([6]; single 60-mg dose, healthy subjects): negligible
- protein‐bound [7]: 97.5%
- delay of tmax after a meal ([8]; B vs A: new tablet fed vs fasted): 1 h
- exposure in UGT1A1*28 heterozygous poor metabolizers (6/7 TA repeats) vs WT (6/6 TA repeats) [8]: slightly lower
- exposure in UGT1A1*28 heterozygous poor metabolizers (6/7 TA repeats) vs WT (6/6 TA repeats) ([8]; listed as navtemadlin): generally comparable
- time of second peak after dosing (enterohepatic recirculation) ([8]; all 3 treatments): around 10 hours
- tmax ([8]; human, plasma, oral, 60 mg): 2.01 h
- PK in H. pylori–positive vs H. pylori–negative subjects ([8]; n = 12 positive vs n = 18 negative): not markedly different; also recorded: not markedly affected
- decrease in extent of exposure (AUC0‐24, AUC0‐t, AUC0‐inf) with a high‐fat meal ([8]; new tablet fed vs fasted): 12% to 18%
- intersubject variability, AUC0‐24 %CV ([8]; new tablet, fasted): 55%
- intersubject variability, Cmax %CV ([8]; new tablet, fasted): 66%
- difference in median tmax between fed and fasted conditions, significance ([8]; new tablet, Wilcoxon signed-rank, alpha level of 0.1): statistically significant
- C24 ([8]; plasma, Treatment A: 60-mg new tablet, fasted): 37.4 (83.9); 60 ng/mL
- C24 ([8]; plasma, Treatment B: 60-mg new tablet, fed (high-fat meal)): 29.3 (83.3); 30 ng/mL
- C24 ([8]; plasma, Treatment C: 60-mg old tablet, fasted): 29.3 (83.6); 30 ng/mL
- intrasubject variability of PK parameters ([8]; reference formulation: new tablet, fasted): < 30%
- tmax, difference of medians (90%CI) ([8]; test-reference: B (new tablet fed) minus A (new tablet fasted)): 0.5 (0.004‐0.9) ^e , ^f h
- tmax, difference of medians (90%CI) ([8]; test-reference: C (old tablet fasted) minus A (new tablet fasted)): 0.1 (–0.3 to 0.6) ^e , ^f h
- dose dependence of exposure ([9]; dose range of 15 mg to 480 mg): linear
- apparent oral central volume of distribution ([9]; patients with solid tumors): 62.9 L
- pKa [10]: 4.35
- solubility, pH dependence [11]: increases with increasing pH
- lymphocyte subsets and monocytes, postdose (96 hours) vs predose [12]: did not differ
